In the library only some 3.3% were active in any assay of this set; here they are far more common.
Arrestin-AP2 inh = blocks beta-arrestin peptide binding to AP2 adaptin | FITC-arrestin peptide / GST-AP2 beads, flow cytometry; AP2 beta2 appendage carries R879A mutation | 340,000 compounds, 0.31% hits | inhibition, % at 10 µM;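 active = inhibition above a set limit, near 3 SD of compounds lacking own fluorescence, cut at about 54% in these data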
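Measured by: flow cytometry, FL1 (488/535 nm); Material: AP2 appendage R879A on GSH beads; Evaluation: percent response; Timing: pre-incubation 12 min, peptide binding 1 h, room temperature; Also added: 50 nM FITC-arrestin peptide; Medium: PBS with 0.05% Tween 20 and 0.1% BSA.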
Myeloid diff MLP = myeloid differentiation induction. 360,000 compounds, 1% hits. ER-HoxA9 myeloid progenitors, lysozyme-GFP differentiation, flow cytometry. calls only at 10 µM. AID 624256;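 active = normalized GFP-positive differentiation at or above the plate's own cutoff, the solvent-only control mean plus 3 SD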;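 note: cells exposed to compound for four days before flow analysis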
CendR NRP1 mod = modulators of CendR peptide binding to human neuropilin-1; 360,000 compounds, 0.85% hits; inhibition, % at 25 µM; FAM-RPARPAR peptide binding to NRP-1, fluorescence polarization; O14786;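 active = inhibition or corrected inhibition above about 18%, plus a signal ratio from 0.5 to 1.5, limit read from the data, passing the limit was not always enough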
ATG4B inhibitor = ATG4B (human) cysteine protease inhibition. ATG4B cleavage of LC3-PLA2, NBD-HPC fluorescence, 1 h. inhibition, % at 8.33 µM. Q9Y4P1. 340,000 compounds, 0.51% hits; in the data active = inhibition above about 40%
Target sequence (Q9Y4P1 whole entry, looked up): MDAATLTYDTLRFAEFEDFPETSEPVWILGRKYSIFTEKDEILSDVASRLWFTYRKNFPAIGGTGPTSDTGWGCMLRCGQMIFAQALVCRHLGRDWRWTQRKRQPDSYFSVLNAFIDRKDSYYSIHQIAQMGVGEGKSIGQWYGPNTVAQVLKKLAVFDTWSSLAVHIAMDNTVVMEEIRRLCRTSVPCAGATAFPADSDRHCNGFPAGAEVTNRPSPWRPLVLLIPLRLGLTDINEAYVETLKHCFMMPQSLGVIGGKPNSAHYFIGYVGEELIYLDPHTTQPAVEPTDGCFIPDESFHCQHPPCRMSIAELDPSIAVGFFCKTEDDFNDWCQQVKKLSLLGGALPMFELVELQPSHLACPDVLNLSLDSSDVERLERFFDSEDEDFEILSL
Granule exo inh = blocks lytic granule exocytosis. TALL-104 LAMP-1 surface exposure, flow cytometry; cells stimulated with thapsigargin and PMA. inhibition, % at 10 µM. 360,000 compounds, 0.66% hits. AID 651702;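 active = inhibition above about 55%, limit read from the data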
ABCB6 inh MLPCN = human ABCB6 transporter inhibition | K562-ABCB6 porphyrin accumulation, flow cytometry, 1 h; active compounds read low | 360,000 compounds, 0.19% hits | fluorescence ratio to DMSO, % at 10 µM | Q9NP58;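 active = fluorescence ratio to DMSO below 75%, the collection mean minus 3 SD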;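 note: signal is porphyrin accumulated inside mitochondria; lower ratio means ABCB6 inhibition with less porphyrin fluorescence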
ATG4B confirm = ATG4B (human) inhibition, single-dose confirmed. shares compounds with ATG4B inhibitor. ATG4B protease fluorescent substrate cleavage assay. inhibition, % at 8.33 µM. 320 compounds, 92% hits. AID 504757; in the data active = inhibition above about 39%
PLA2 ctr = PLA2 (human) inhibition in ATG4B counter-screen | shares compounds with ATG4B inhibitor | purified PLA2, NBD-C6-HPC fluorescence, 45 min | inhibition, % at 8.33 µM | 1,600 compounds, 66% hits | AID 588402; in the data active = inhibition above about 50%
Target sequence (P04054 whole entry, looked up): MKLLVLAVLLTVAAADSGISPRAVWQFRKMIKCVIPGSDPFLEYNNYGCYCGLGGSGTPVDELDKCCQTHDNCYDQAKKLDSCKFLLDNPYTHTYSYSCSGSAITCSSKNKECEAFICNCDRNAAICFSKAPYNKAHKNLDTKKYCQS
A number is an active result; i = inactive; nt = not tested or not shown; + = active, no number.

SMILES	Arrestin-AP2 inh	Myeloid diff MLP	CendR NRP1 mod	ATG4B inhibitor	Granule exo inh	ABCB6 inh MLPCN	PLA2 ctr	others
COc1cccc(C=Nc2cc(C(C)C)c(O)cc2C)c1O	i	i	i	i	i	i	nt
CC(/C=C1\SC(=S)N(NS(=O)(=O)c2ccccc2)C1=O)=C\c1ccccc1	i	i	i	49	i	i	i	ATG4B confirm=59
NC(=O)Cc1ccc(Nc2nnc(-c3ccccc3)c3ccccc23)cc1	i	i	i	82	i	i	82
Cc1ccccc1CN(CC(=O)Nc1cccc([N+](=O)[O-])c1)S(=O)(=O)c1ccc(Cl)cc1	i	i	i	64.2	i	i	76.8
S=C(NCc1ccccc1)NC1CCCc2ccccc21 (centres undefined)	i	i	i	78	i	i	78
CCOC(=O)N1CCN(C(=O)Cn2ccc3c(OC)cccc3c2=O)CC1	i	i	i	i	i	i	nt
NC(=O)C1CCN(C(=S)c2ccc(-c3ccc(Br)cc3)o2)CC1	i	i	i	51	i	i	i
CCC(=O)Nc1ccc(C(=O)NNC(=O)C(c2ccccc2)c2ccccc2)cc1	i	i	i	i	i	i	nt
C=CCC[C@@H](Cc1ccc(F)cc1)C(=O)OC[C@@H](Cc1ccccc1)NC(=O)[C@@H](CC=C)CC(=O)N[C@@H](CO)Cc1ccccc1	i	i	i	i	i	i	nt
Cc1ccc(Cl)c(OCC(=O)Nc2cc(S(=O)(=O)N3CCOCC3)ccc2N2CCCC2)c1	i	i	i	i	i	i	nt
N#CC1=C(N)Oc2cc(N)ccc2C1c1ccc(F)cc1 (centres undefined)	i	i	i	i	i	i	nt
CCCn1nc([N+](=O)[O-])c(C(C#N)c2nc3ccccc3s2)c(Cl)c1=O (centres undefined)	i	i	34	84	i	i	85
Cc1ccc([N+](=O)[O-])cc1NC(=O)c1ccc2c(c1)OCO2	i	i	i	i	i	i	nt
O=C(NCc1ccccc1)N1CCOCC1	i	i	i	i	i	i	nt
Cc1ccc(-n2c(O)c(C=Nc3ccccc3-c3n[nH]c(=S)[nH]c3=O)c3ccccc3c2=O)c(C)c1	i	i	i	43	i	i	i	ATG4B confirm=65
O=C1CCCC2=C1Sc1ccccc1N2	i	i	i	i	i	i	nt
COC(=O)CCC(=O)OC1(C)C(=O)C2=CN(c3ccc(OC)cc3)C(c3ccc(OC)cc3)=CC2=C(Br)C1=O (centres undefined)	i	i	i	i	i	i	nt
COC(=O)c1c(NC(=O)CN2C(=O)C(=O)N(CC(C)C)C2=O)sc2c1CCCCC2	i	i	i	i	i	i	nt
CCOC(=O)C1=CN(CC)S(=O)(=O)NC1c1ccc2ccccc2c1 (centres undefined)	i	i	i	i	i	i	nt
CCCNc1ccc(C(=O)OCC)cc1[N+](=O)[O-]	i	i	i	i	i	i	nt
O=C(Nc1ccccc1N1CCCCC1)c1ccc(Cl)c([N+](=O)[O-])c1	i	i	i	i	i	i	nt
COc1ccc(CN2CCNC(=O)C2CC(=O)N(C)Cc2ccno2)c(F)c1 (centres undefined)	i	i	i	i	i	i	nt
Cc1nn(-c2ccccc2)c(N2CCCC2)c1/C=N/NC(=O)c1cc2ccccc2cc1O	i	i	i	i	i	i	nt
CN1CCC2(CC1)N=C(c1ccc(F)cc1)C(=S)N2C(=O)c1ccc(C(C)(C)C)cc1	i	i	i	45	i	i	i
CCOc1ccc(NC(=O)/C(=C\c2ccc(OC(C)=O)c(OC)c2)NC(C)=O)cc1	i	i	i	i	i	i	nt
SMILES	Arrestin-AP2 inh	Myeloid diff MLP	CendR NRP1 mod	ATG4B inhibitor	Granule exo inh	ABCB6 inh MLPCN	PLA2 ctr	others
Cc1occc1C(=O)N1CCCC(Nc2ccc(C(C)C)cc2)C1 (centres undefined)	i	i	i	50	i	i	58
CCCCCCCCN1C(=O)[C@H](CC(=O)N2CCN(C(=O)C3CC3)CC2)C[C@@]2(C(=O)OC)CCCCC=C12	nt	i	i	nt	i	i	nt
CC(=O)NC(CC(=O)N(Cc1ccccc1)c1ccc(C)cc1)c1ccccc1 (centres undefined)	i	i	i	i	i	i	nt
COc1cc(C(N)=O)ccc1OCc1ccccc1	i	i	i	i	i	i	nt
Cc1cccc(C)c1OCc1cc(C(=O)NCc2ccc(Cl)s2)no1	i	i	i	61	i	i	67
CCc1ccc(N2C(=O)CN(Cc3cccs3)C2=S)cc1	i	i	i	65	i	i	81
C=CCN1C(c2ccc(Br)cc2)=CS/C1=C(/C#N)c1nnc(N2CCOCC2)n1-c1ccccc1	i	i	i	61	i	i	70
O=C(NCc1cccc(C(F)(F)F)c1)N1CCN(C(=O)c2ccccc2)CC1	i	i	i	56.4	i	i	61.4
O=C(Nc1ccnn1C1CCN(C(=O)c2cccc(C(F)(F)F)c2)CC1)C1CC1	i	i	i	i	i	i	nt
COc1ccc(N(CC(=O)Nc2ccccc2C(=O)O)S(=O)(=O)c2ccc(C)c([N+](=O)[O-])c2)cc1	i	i	i	59	i	i	62
S=C(Nc1ccc(Cl)cc1Cl)Nc1ccccc1Oc1ccccc1	i	i	i	72	i	i	79
CC(/C=C1\SC(=S)N(NS(=O)(=O)c2ccc(C)cc2)C1=O)=C\c1ccccc1	i	i	i	62.1	i	i	71.8
NC1=NC(=O)C(c2ccccc2)(c2ccccc2)S1	i	i	i	i	i	i	nt
Oc1ccc(/C=N/N(Cc2ccccc2)c2ccccc2)c(O)c1O	i	i	i	56	i	i	75
CCNc1ccc(C(=O)OCC(=O)N(Cc2ccccc2)C(C)(C)C)cc1[N+](=O)[O-]	i	i	i	43	i	i	i
CCOC(=O)C1=C(c2ccccc2)NC(SCC(=O)Nc2ccccc2C)=C(C#N)C1c1ccco1 (centres undefined)	i	i	i	65.8	i	i	72.1
Nc1nn(-c2ccccc2)c(N)c1N=Nc1ccc2c(c1)OCO2	i	nt	i	41	i	i	i	ATG4B confirm=76
C#CCOCCOCCOCCNc1nc(N2CCN(C(=O)CCCCCCCCCCNC(=O)[C@H](CCCCN)n3cc(C[C@@H](C)CC)nn3)CC2)nc(N2CCN(C(=O)CCCCCCCCCCNC(=O)[C@H](CCCCN)n3cc(C[C@@H](C)CC)nn3)CC2)n1	i	+	i	79.7	i	i	77.5
CC(C)CNC(=O)C(=O)NNC(=O)C1CCCCC1	i	i	i	i	i	i	nt
Cc1ccc(-n2nc3c(=O)n(CCCC(=O)N4CCC(C)CC4)nc(C)c3c2C)cc1	i	i	i	i	i	i	nt
COc1ccc(/C=C/C(=O)NC(CCSC)C(=O)O)cc1 (centres undefined)	i	i	i	i	i	i	nt
CC1CCN(C(C)C(=O)Nc2ccccc2-c2ccccc2)CC1 (centres undefined)	i	i	i	43	i	i	53

Source: PubChem (several laboratories)
